Among the data in ChEMBL document CHEMBL4261486, “2-Arylaminobenzothiazole-arylpropenone conjugates as tubulin polymerization inhibitors” (Medchemcomm, 2017) are Activity, inhibition and IC50 values, retold here.

The source made the active and inactive calls. The calls are words filed in the database; no cut-off is given here.

In test [1] the test system is HeLa. In words: Cell cycle arrest in human HeLa cells assessed as accumulation at G2/M phase at 3 uM after 24 hrs by propidium iodide staining based flow cytometry (reference value: 33.4%). Format: functional. (In flow cytometry, cells or beads pass a laser one at a time.)
Test [2] concerns the target T1, Tubulin (Homo sapiens) (UniProt P68371+Q9H4B7+P0DPH7+P68366+Q13509+Q71U36+P04350+Q3ZCM7+P07437+P68363+Q9BQE3+Q6PEY2+Q13885+Q9BVA1+Q9BUF5). In words: Inhibition of tubulin polymerization in human HeLa cells assessed as disruption of microtubule organization at 3 uM after 24 hrs by DAPI staining based confocal microscopic analysis. Format: cell-based. The method in brief: (§1)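 HeLa cells on coverslips were exposed to 3 μM for 24 h and fixed in 3.5% formaldehyde in PBS. They were permeabilized with Triton X-100/Tween-20 and blocked in 2% BSA. Primary antitubulin antibody (1:200) was applied for 4 h, then FITC anti-mouse secondary (1:500) for 1 h. Nuclei were counterstained with DAPI and imaged by confocal microscopy at 60×, with a DMSO control.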

In the next test the test system is A549. In words: Antiproliferative activity against human A549 cells after 48 hrs by sulforhodamine B assay. The format is functional, cell-based. Particulars: A549, 48 h. The essentials:
(§2)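 Cells grown in DMEM with 10% FBS at 37 °C under 5% CO2. Plated cells were allowed 24 h before drug, then exposed continuously for 48 h at 0.01, 0.1, 1, 10 and 100 μM. Monolayers were fixed with cold 10% TCA for 1 h at 4 °C and stained with 0.057% SRB in 1% acetic acid for 30 min. Bound dye was read at 510 nm. IC50 is the 50% growth-inhibitory concentration, using time-zero and control readings.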

For test [3], the system named is HeLa. In words: Induction of apoptosis in human HeLa cells assessed as appearance of condensed nuclei at 1 uM after 24 hrs by Hoechst […] staining based fluorescence microscopic analysis. Format: functional, cell-based. The method in brief:
(§3)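 HeLa cells, 5 × 10^4 per well, were allowed 24 h to adhere. They were then exposed to 1 μM for 24 h at 37 °C and fixed in 4% paraformaldehyde for 10 min at 4 °C. Staining was with Hoechst […] at 5 μg/mL for 30 min at room temperature. Nuclear morphology was scored by fluorescence microscopy (ex 350, em 460 nm).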

For test [4], the system named is HeLa. In words: Induction of reactive oxygen species generation in human HeLa cells at 1 uM after 24 hrs by carboxy-DCFH-DA staining based fluorescence microscopic analysis. The format is functional, cell-based. The method in brief: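 Cells were treated with 1 μM for 24 h, then loaded with carboxy-DCFH-DA (10 μM) for 30 min at room temperature in the dark. They were resuspended in PBS at 5 × 10^4 cells per mL. DCF fluorescence was read by spectrofluorometer (ex 488 / em 525 nm per methods; 485/535 nm per legend), and images were taken by fluorescence microscopy.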

The target of test [5] is T1, Tubulin (Homo sapiens). In words: Inhibition of tubulin polymerization in human HeLa cells assessed as appearance of irregular microtubule at 3 uM after 24 hrs by DAPI staining based confocal microscopic analysis. Format: cell-based. The method in brief:
as §1

In test [6] the test system is HeLa. The test can be described thus: Antiproliferative activity against human HeLa cells after 48 hrs by sulforhodamine B assay. Format: functional, cell-based. The method in brief:
as §2
On the technique in general: Sulforhodamine B stains cellular protein and so reports cell mass.

The next test relates to MIA PaCa-2. In words: Antiproliferative activity against human MIAPaCa2 cells after 48 hrs by sulforhodamine B assay. The format is functional, cell-based. Particulars: MIA PaCa-2, 48 h. The method in brief:
as §2

In another test the test system is MDA-MB-231. The test can be described thus: Antiproliferative activity against human MDA-MB-231 cells after 48 hrs by sulforhodamine B assay. Format: functional, cell-based. Particulars: MDA-MB-231, 48 h. The essentials: as §2
Test [7] concerns HeLa. The test can be described thus: Induction of mitochondrial membrane potential loss in human HeLa cells at 1 uM after 24 hrs by Rh-123 staining based spectrofluorimetric method relative to control. Format: functional. The method in brief:
(§4)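 HeLa cells, seeded at 5 × 10^5 cells per mL overnight, were exposed to 1 μM for 24 h. Cells were trypsinized and incubated in PBS with Rhodamine-123 (10 μg/mL) for 30 min at room temperature, then washed. Fluorescence was read on a spectrofluorometer relative to control. Data are mean ± SD of three independent experiments.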

In test [8] the test system is HeLa. The test can be described thus: Upregulation of cyclin-B1 expression in human HeLa cells at 3 uM after 24 hrs by Western blot analysis. The format is functional, cell-based. The essentials:
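HeLa cells were treated with 3 μM for 24 h, with a DMSO vehicle control. Cyclin B1 protein was detected by immunoblot with tubulin as loading control.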
(In general: Immunoblotting shows a protein as a band on a membrane.)

Test [9] deals with T1, Tubulin (Homo sapiens). In words: Inhibition of tubulin polymerization in human HeLa cells assessed as increase of tubulin in soluble fraction at 3 uM after 24 hrs by Western blot analysis. Format: cell-based. The essentials:
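HeLa cells, 1 × 10^5 per well, were treated for 24 h (3 μM for test conjugates). The soluble fraction was extracted with warm PIPES/Triton lysis buffer for 3 min at 30 °C, and the remaining polymerized fraction was taken in Laemmli buffer. Equal volumes were run by SDS-10% PAGE and immunoblotted for α-tubulin (1:2000) with HRP secondary and ECL detection.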

Test [10] concerns the target T1, Tubulin (Homo sapiens). The test can be described thus: Inhibition of tubulin polymerization in human HeLa cells assessed as appearance of rounded microtubule at 3 uM after 24 hrs by DAPI staining based confocal microscopic analysis. The format is cell-based. The method in brief: as §1
For test [11], the system named is HeLa. In words: Induction of cyclin-B1 mRNA expression in human HeLa cells by qRT-PCR analysis. Format: functional, cell-based.
A short description of test [12]: Inhibition of bovine brain tubulin polymerization pretreated followed by GTP addition measured at 1 min interval for 1 hr by fluorescence reporter based assay. Details: species or system Bos taurus. The essentials: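 Bovine brain tubulin (2 mg/mL) was pre-incubated with compound at 1, 2, 3, 4 and 5 μM. The buffer was PEM (80 mM PIPES, 0.5 mM EGTA, 2 mM MgCl2, pH 6.9) with 10 μM fluorescent reporter and 1 mM GTP at 37 °C. Fluorescence (ex 360 / em 420 nm) was read every min for 1 h. IC50 was derived from these concentrations.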

For test [13], the system named is HeLa. The test can be described thus: Induction of apoptosis in human HeLa cells assessed as appearance of condensed nuclei after 24 hrs by Hoechst […] staining based fluorescence microscopic analysis. The format is functional, cell-based. The method in brief: as §3
For test [14], the system named is HeLa. The test can be described thus: Induction of mitochondrial membrane potential loss in human HeLa cells assessed as collapse of the mitochondrial membrane potential at 1 uM after 24 hrs by Rh-123 staining based spectrofluorimetric method relative to control. Format: functional. The method in brief:
as §4

A word on the IC50: it is the concentration that inhibits the measured activity by half. Regarding `COc1ccc2nc(-c3ccc(N/C=C\C(=O)c4ccc(OC)c(F)c4)c(C)c3)sc2c1`, the Activity worked out at 86.1% in the test on HeLa [1] and 30% with HeLa [7]. Besides, the inhibition entry at Tubulin (Homo sapiens) [2], on Tubulin (Homo sapiens) [5], at Tubulin (Homo sapiens) [9] and at Tubulin (Homo sapiens) [10] was “Active” in each case. Moreover, the IC50 in the test on A549 came to 1400 nM; with HeLa [6] it was 600 nM; in the test on MIA PaCa-2 it was 2300 nM; in the test with MDA-MB-231, 2000 nM; in test [12], 2900 nM. In addition, the result in the test on HeLa [3], in the test on HeLa [4], with HeLa [8] and with HeLa [11] was Active.

In the case of `COC(=O)Nc1nc2cc(C(=O)c3cccs3)ccc2[nH]1` [NOCODAZOLE], in the test with HeLa [1], the Activity is listed as 87.5%. Also, the 50% inhibitory concentration (IC50) with A549 stood at 820 nM; with HeLa [6], 840 nM; in the test on MIA PaCa-2, 910 nM; with MDA-MB-231, 710 nM; in [12], 1800 nM. For the same compound, the result with HeLa [4] and with HeLa [13] was Active.

Regarding `COc1ccc2nc(-c3ccc(N/C=C\C(=O)c4ccc(OC)c(F)c4)cc3)sc2c1`, the Activity in the test on HeLa [1] was found to be 88.7%; with HeLa [14] it was 40%. In addition, the inhibition entry on Tubulin (Homo sapiens) [2], at Tubulin (Homo sapiens) [5], at Tubulin (Homo sapiens) [9] and on Tubulin (Homo sapiens) [10] was “Active” in each case. Besides, the IC50 in the test with A549 was 900 nM; in the test with HeLa [6], 500 nM; in the test with MIA PaCa-2, 1300 nM; with MDA-MB-231, 1100 nM; in test [12] it was 2200 nM. In addition, the outcome with HeLa [3], in the test with HeLa [4], in the test with HeLa [8] and with HeLa [11] was Active.
